# According to PMC12646499 (Journal of Chemical Information and Modeling, 2025):
# pIC50: −log10 of the molar value.
# Legend:
# PD-1–PD-L1 interaction = PD-1–PD-L1 interaction (Homo sapiens, UniProt Q9NZQ7); experiment: PD-1–PD-L1 TR-FRET assay; format: binding
# Procedure, shortened: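 Test compound (from 5 mM DMSO stock, diluted in PBS) was preincubated 10 min with biotin-PD-L1 (added at 11 μg/mL) at room temperature in the dark. Eu-PD-1 (0.8 μg/mL) plus acceptor dye was then added for 1.5 h. Single doses were 5 and 25 μM final; dose-response used a 5:1 serial dilution. The 665/620 nm ratio (excitation 337 nm) was normalised to controls with and without PD-L1, in triplicate. IC50 came from nonlinear regression.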
# human PD-L1 = details: binds human PD-L1; previously published; cited from earlier work
# [1] = tested in clinical trials but discontinued; cited from earlier work
# [2] = tested on: LS 180 colorectal adenocarcinoma cells bearing the K-Ras G12D mutation; experiment: MTT cell toxicity assay in LS 180 cells; format: cell-based; details: 48 h
# Procedure, shortened: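 LS 180 cells were grown in DMEM with 10% FBS at 37 °C and 5% CO2, then seeded at 5000 cells/well in DMEM with 5% FBS and left to attach for 24 h. Test compound was added at 10, 4, 1.6 or 0.64 μM final, with 0.2% DMSO, in sextuplicate, for 48 h. MTT (0.35 mg/mL final) was added for 4 h, then DMF/SDS/HCl/acetic acid stop solution overnight at room temperature. A570 was read as % survival versus no compound.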
# PD-L1 = details: ligand in PDB 5N2F; cited from earlier work
# Chain of PD-1–PD-L1 interaction (Q9NZQ7 19-238 limits assumed): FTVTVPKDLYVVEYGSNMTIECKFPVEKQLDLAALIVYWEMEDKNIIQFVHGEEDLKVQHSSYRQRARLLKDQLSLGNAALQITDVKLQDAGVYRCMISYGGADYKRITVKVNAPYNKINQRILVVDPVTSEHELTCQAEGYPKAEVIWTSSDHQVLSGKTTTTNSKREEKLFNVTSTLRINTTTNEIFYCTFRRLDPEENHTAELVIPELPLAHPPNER
smiles,measurement,setting,value
Cc1c(Nc2nccc3cc(CN4CC[C@@H](O)C4)cnc23)cccc1-c1cccc(-c2nc3cc(CN4CC[C@@H](C(=O)O)C4)cc(C#N)c3o2)c1C [INCB086550],pIC50,PD-1–PD-L1 interaction,8.25
same,activity at 5 μM (in words),PD-1–PD-L1 interaction; 5 μM,complete loss of activity
same,pIC50,human PD-L1,8.51
same,toxicity in clinical trials (in words),[1],high toxicity
C#Cc1c(F)ccc2cc(O)cc(-c3ncc4c(N5CC6CCC(C5)N6)nc(OC[C@@]56CCCN5C[C@H](F)C6)nc4c3F)c12 [MRTX1133],GI50,[2],submicromolar
Cc1c(COc2cc(F)c(CNC[C@@H](O)CC(=O)O)cc2F)cccc1-c1ccc2c(c1)OCCO2 [BMS-200],pIC50,PD-L1,8.51
